Measured values from different studies.
Each line is one published result; the experiments were not run side by side.
Target: Homeodomain-interacting protein kinase 1 (HIPK1, Homo sapiens, UniProt Q86Z02)

`C[C@@H]1CCN(c2nccc(-c3cnn4ncccc34)n2)C1` has a remaining binding of 52% (binding; 1 µM).
With `COc1ncc2cc3ccccc3nc2c1C#N` the remaining binding was 81% (cell-free assay; competition with immobilised ligand; 5 µM).
`O=C(NCCCN1CCOCC1)c1ccc(Nc2nccc(-c3cc4ccccc4s3)n2)cc1` has a remaining binding of 36% (binding; competition with immobilised ligand; 1 µM).
The remaining binding of `O=C(NCC1CCOCC1)c1n[nH]cc1NC(=O)c1c(F)cccc1F` is reported as 69% (binding; competition with immobilised ligand; 1 µM).
`FC(F)(F)Oc1cccc(-c2cnc3ccc(-c4ccncc4)nn23)c1` gave a remaining binding of 0.15% (cell-free assay; competition with immobilised ligand; 5 µM).
With `COc1ccc2cc(OCC3(C(=O)O)CN(C(=O)c4ccc(F)cc4)C3)ccc2c1` the remaining binding was 100% (cell-free assay; competition with immobilised ligand; 1 µM).
The remaining binding of `COc1cnc(Nc2cccc(S(N)(=O)=O)c2)nc1N1CCN(c2ccccc2)C(=O)C1` is reported as 79% (binding; competition with immobilised ligand; 1 µM).
`FC(F)(F)c1ccc2c(c1)nc(-c1cccnc1)n2C1CC1` gave a remaining binding of 100% (cell-free assay; competition with immobilised ligand; 1 µM).
For `c1cnn2ncc(-c3ccnc(N4CCC45COC5)n3)c2c1`, the remaining binding was 29% (binding; 1 µM).
`O=C(c1ccc(Nc2ncc(Cl)c(-c3cc4ccccc4s3)n2)cc1)N1CCC(N2CCCC2)CC1` gave a remaining binding of 1.4% (binding; competition with immobilised ligand; 1 µM).
With `Nc1ncc2c(n1)-c1c([nH]c3ccc(C#CC4CC4)cc13)CCCC2` the remaining binding was 87% (binding; competition with immobilised ligand; 1 µM).
With `CCCCN(CCCC)C(=O)CN1C[C@@H](c2cc(OC)c3c(c2)OCO3)[C@H](C(=O)O)[C@H]1CC(C)(C)CCC` the remaining binding was 77.3% (cell-free assay; competition with immobilised ligand; 1 µM).
`Cc1cnc(Nc2ccc(C(=O)N3CCC(N4CCCC4)CC3)cc2)nc1-c1cc2ccccc2s1` gave a remaining binding of 2.2% (binding; competition with immobilised ligand; 1 µM).
The remaining binding of `C[C@@H](c1ccc(-n2cnc3c(N)ncnc32)cc1)N1CCc2nn(C)c(Cc3ccccc3)c2C1=O` is reported as 91% (binding; competition with immobilised ligand; 0.1 µM).
With `CN(C)c1nccc(-c2cnc3ncccn23)n1` the remaining binding was 44% (binding; 1 µM).
With `COc1ccc2c(c1)O[C@@H](c1ccc(OC)c(OC)c1)C[C@H]2NC(=O)C1(c2ccc3c(c2)OC(F)(F)O3)CC1` the remaining binding was 86% (cell-free assay; competition with immobilised ligand; 1 µM).
With `COc1cc(Nc2nccc(-c3cnn4nc(OC)ccc34)n2)cc(C(F)(F)F)c1` the remaining binding was 31% (binding; competition with immobilised ligand; 1 µM).
For `CN(C)c1ncc(F)c(-c2cnn3ncccc23)n1`, the remaining binding was 75% (binding; 1 µM).
The remaining binding of `Cc1c(C(=O)O)cc(-c2ccc(C3CCNCC3)cc2)c2ccc(-c3ccc(C(F)(F)F)cc3)cc12` is reported as 100% (binding; competition with immobilised ligand; 1 µM).
With `N[C@H]1CCN(c2nccc(-c3cnn4ncccc34)n2)C1` the remaining binding was 54% (binding; 1 µM).
For `O=C(O)c1cc(-c2ccc(C3CCNCC3)cc2)c2ccc(-c3ccc(C(F)(F)F)cc3)cc2c1`, the remaining binding was 97% (cell-free assay; competition with immobilised ligand; 1 µM).
